Data as given in ChEMBL document CHEMBL4689842, “EUbOPEN Chemogenomics Library wave 1” (2021).

System: HEK-293T
Assay: Multiplex assay against HEK293T;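 for Population Tubulin-Different-Phenotype (%): share of the cells with healthy nuclei that show this phenotype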
Assay type: toxicity, cell-based
Details: human
Summary of the method: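 Cells were classed with CellPathfinder machine-learning gating, first as Hoechst high-intensity objects or normal cells, then (normal cells) as healthy, pyknosed or fragmented nuclei, and finally (pyknosed cells) as mitotic or apoptotic. Staining of live cells at seeding used Hoechst33342, BioTracker Green Microtubule Cytoskeleton Dye, MitoTracker Red and Annexin V Alexa Fluor 680, with imaging on a CQ1 microscope at 37°C and 5% CO2 after compound addition. Tubulin, mitochondrial-mass and membrane-permeability phenotypes are per cents of healthy-nucleus cells.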

[1] = 12 h, 1 µM, compound concentration 1 uM, replicate 1
[2] = 12 h, 1 µM, compound concentration 1 uM, replicate 2
[3] = 12 h, 10 µM, compound concentration 10 uM, replicate 1
[4] = 12 h, 10 µM, compound concentration 10 uM, replicate 2
[5] = 24 h, 1 µM, compound concentration 1 uM, replicate 1
[6] = 24 h, 1 µM, compound concentration 1 uM, replicate 2
[7] = 24 h, 10 µM, compound concentration 10 uM, replicate 1
[8] = 24 h, 10 µM, compound concentration 10 uM, replicate 2

For `N#Cc1cnc(Nc2cc(NC[C@H]3CNCCO3)c(C(F)(F)F)cn2)cn1` [SRA-737], the “Population Apoptotic (%)” value [1] was 16%, the “Population Fragmented Nuclei (%)” value [1] was 13% and the “Population Healthy Nuclei (%)” value [1] was 66%. For the same compound, the “Population Hoechst High Intensity Objects (%)” value [1] was 13%, the “Population Membrane Permeable-Phenotype (%)” value [1] was 3% and the “Population Mitochondria Different-Phenotype (%)” value [1] was 3%. The “Population Mitotic Cells (%)” value [1] was 83%, the “Population Normal (%)” value [1] was 86% and the “Population Pyknosed Nuclei (%)” value [1] was 19%. For the same compound, the “Population Tubulin-Different-Phenotype (%)” value [1] was 3%, the “Total Cell Count” value [1] was 617 and the “Population Apoptotic (%)” value [2] was 12%. The “Population Fragmented Nuclei (%)” value [2] was 11%, the “Population Healthy Nuclei (%)” value [2] was 84% and the “Population Hoechst High Intensity Objects (%)” value [2] was 2%. The “Population Membrane Permeable-Phenotype (%)” value [2] was 2%, the “Population Mitochondria Different-Phenotype (%)” value [2] was 7% and the “Population Mitotic Cells (%)” value [2] was 87%. For the same compound, the “Population Normal (%)” value [2] was 97%, the “Population Pyknosed Nuclei (%)” value [2] was 3% and the “Population Tubulin-Different-Phenotype (%)” value [2] was 5%. For the same compound, the “Total Cell Count” value [2] was 2034, the “Population Apoptotic (%)” value [3] was 20% and the “Population Fragmented Nuclei (%)” value [3] was 10%. The “Population Healthy Nuclei (%)” value [3] was 69%, the “Population Hoechst High Intensity Objects (%)” value [3] was 14% and the “Population Mitochondria Different-Phenotype (%)” value [3] was 6%. For the same compound, the “Population Mitotic Cells (%)” value [3] was 79%, the “Population Normal (%)” value [3] was 85% and the “Population Pyknosed Nuclei (%)” value [3] was 20%. For the same compound, the “Population Tubulin-Different-Phenotype (%)” value [3] was 5%, the “Total Cell Count” value [3] was 721 and the “Population Apoptotic (%)” value [4] was 13%. For the same compound, the “Population Fragmented Nuclei (%)” value [4] was 6%, the “Population Healthy Nuclei (%)” value [4] was 85% and the “Population Hoechst High Intensity Objects (%)” value [4] was 3%. For the same compound, the “Population Membrane Permeable-Phenotype (%)” value [4] was 2%, the “Population Mitochondria Different-Phenotype (%)” value [4] was 16% and the “Population Mitotic Cells (%)” value [4] was 86%. The “Population Normal (%)” value [4] was 96%, the “Population Pyknosed Nuclei (%)” value [4] was 8% and the “Population Tubulin-Different-Phenotype (%)” value [4] was 16%. The “Total Cell Count” value [4] was 1376, the “Population Apoptotic (%)” value [5] was 9% and the “Population Fragmented Nuclei (%)” value [5] was 10%. For the same compound, the “Population Healthy Nuclei (%)” value [5] was 77%, the “Population Hoechst High Intensity Objects (%)” value [5] was 7% and the “Population Membrane Permeable-Phenotype (%)” value [5] was 5%. For the same compound, the “Population Mitochondria Different-Phenotype (%)” value [5] was 2%, the “Population Mitotic Cells (%)” value [5] was 90% and the “Population Normal (%)” value [5] was 92%. The “Population Pyknosed Nuclei (%)” value [5] was 11%, the “Population Tubulin-Different-Phenotype (%)” value [5] was 4% and the “Total Cell Count” value [5] was 740. For the same compound, the “Population Apoptotic (%)” value [6] was 5%, the “Population Fragmented Nuclei (%)” value [6] was 34% and the “Population Healthy Nuclei (%)” value [6] was 63%. The “Population Hoechst High Intensity Objects (%)” value [6] was 4%, the “Population Membrane Permeable-Phenotype (%)” value [6] was 8% and the “Population Mitochondria Different-Phenotype (%)” value [6] was 1%. For the same compound, the “Population Mitotic Cells (%)” value [6] was 94%, the “Population Normal (%)” value [6] was 95% and the “Population Pyknosed Nuclei (%)” value [6] was 2%. For the same compound, the “Population Tubulin-Different-Phenotype (%)” value [6] was 10%, the “Total Cell Count” value [6] was 3420 and the “Population Apoptotic (%)” value [7] was 25%. For the same compound, the “Population Fragmented Nuclei (%)” value [7] was 10%, the “Population Healthy Nuclei (%)” value [7] was 70% and the “Population Hoechst High Intensity Objects (%)” value [7] was 10%. The “Population Membrane Permeable-Phenotype (%)” value [7] was 4%, the “Population Mitochondria Different-Phenotype (%)” value [7] was 6% and the “Population Mitotic Cells (%)” value [7] was 75%. The “Population Normal (%)” value [7] was 89%, the “Population Pyknosed Nuclei (%)” value [7] was 18% and the “Population Tubulin-Different-Phenotype (%)” value [7] was 15%. The “Total Cell Count” value [7] was 729, the “Population Apoptotic (%)” value [8] was 21% and the “Population Fragmented Nuclei (%)” value [8] was 12%. For the same compound, the “Population Healthy Nuclei (%)” value [8] was 64%, the “Population Hoechst High Intensity Objects (%)” value [8] was 8% and the “Population Membrane Permeable-Phenotype (%)” value [8] was 7%. The “Population Mitochondria Different-Phenotype (%)” value [8] was 17%, the “Population Mitotic Cells (%)” value [8] was 78% and the “Population Normal (%)” value [8] was 91%. The “Population Pyknosed Nuclei (%)” value [8] was 22%, the “Population Tubulin-Different-Phenotype (%)” value [8] was 44% and the “Total Cell Count” value [8] was 1254.
